Measured values pooled from the literature.
Lines come from different studies, so protocols differ.
Target: Vascular endothelial growth factor receptor 3 (FLT4, Homo sapiens, UniProt P35916)

COc1ccc2oc(-c3ccc4nc(N)oc4c3)c/c(=N\c3ccccc3NC(=O)CCN)c2c1
remaining binding (binding; 1 µM): 105%

C=CC(=O)N1CCC([C@@H]2CCNc3c(C(N)=O)c(-c4ccc(Oc5ccccc5)cc4)nn32)CC1
inhibition (cell-free assay; 1 µM): 12%

O=C1C=C(Nc2ccc(OCc3cn(Cc4ccc(Br)cc4)nn3)cc2)C(=O)c2ccccc21
inhibition (enzyme activity, inhibitor, radiometric; 10 µM): 26%

COc1ccc2[nH]c3c4[nH]c5ccc(OC)cc5c4c4c(c3c2c1)C(=O)NC4=O
remaining binding (binding, competition with immobilised ligand; 1 µM): 71%

CCCCC(=O)Nc1ccc(-c2ccc3ncn(CCC)c(=O)c3c2)cn1
remaining binding (binding, competition with immobilised ligand; 0.5 µM): 100%

CN1CCN(C(=O)c2ccc(NC(=O)Nc3ccc(N(C)c4ccnc(Nc5ccc(CS(C)(=O)=O)cc5)n4)cc3)cc2)CC1
remaining binding (binding, competition with immobilised ligand; 1 µM): 2%

CC#CC(=O)N1CCC[C@H]1c1nc(-c2ccc(C(=O)Nc3ccccn3)cc2)c2c(N)nccn12
inhibition (enzyme activity, inhibitor; 1 µM): 0%

C1=C/COCc2cc(ccc2OCCN2CCCC2)Nc2nccc(n2)-c2cccc(c2)COC/1
remaining binding (binding; 0.1 µM): 69%
